From ChEMBL document CHEMBL1667748, “Synthesis and anti-inflammatory evaluation of some new acyl-hydrazones bearing 2-aryl-thiazole” (2011)
The source made the active and inactive calls. The calls are words filed in the database; no cut-off is given here.

What was measured:
Rattus norvegicus [1] = species: Rattus norvegicus; test: Induction of phagocytosis in Wistar-Bratislava albino rat PMNC using Escherichia coli suspension assessed as reduction in phagocytosis index after 30 mins; format: functional
Rattus norvegicus [2] = test: Antiinflammatory activity against Wistar-Bratislava albino rat assessed as monocyte count at 3.2 mg/kg, ip (Rbv = 7.6+/-0.45%); format: functional; conditions: route intraperitoneal
Rattus norvegicus [3] = test: Antiinflammatory activity against Wistar-Bratislava albino rat assessed as leukocyte count at 3.2 mg/kg, ip (Rbv = 4952.7+/-436.9 number/mm'3); format: functional; conditions: route intraperitoneal
Rattus norvegicus [4] = test: Antiinflammatory activity against Wistar-Bratislava albino rat assessed as lymphocyte count at 3.2 mg/kg, ip (Rbv = 37+/-2.2%); format: functional; conditions: route intraperitoneal
Rattus norvegicus [5] = species: Rattus norvegicus; test: Induction of phagocytosis in Wistar-Bratislava albino rat PMNC using Escherichia coli suspension assessed as reduction in phagocytosis activity after 30 mins; format: functional
Rattus norvegicus [6] = test: Antiinflammatory activity against Wistar-Bratislava albino rat assessed as reduction serum nitrate/nitrite concentration at 3.2 mg/kg, ip; format: functional, organism-based; set-up: dose 3.2 mg/kg
Outline: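 In rats given turpentine oil 0.6 mL/100 g i.m. plus i.p. treatment in 1% carboxymethyl cellulose suspension, serum nitrate was reduced to nitrite with VCl3 in acidic solution. Griess reagents (SULF, NEDD) were then added, and absorbance at 540 nm was read after about 30-45 min incubation.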

Rattus norvegicus [7] = test: Antiinflammatory activity against Wistar-Bratislava albino rat assessed as neutrophil count at 3.2 mg/kg, ip (Rbv = 55.6+/-1.32%); format: functional; conditions: route intraperitoneal

| Structure (SMILES) | Activity (Rattus norvegicus [1]) | Activity (Rattus norvegicus [2]) | Activity (Rattus norvegicus [3]) | Activity (Rattus norvegicus [4]) | Activity (Rattus norvegicus [5]) | Activity (Rattus norvegicus [6]) | Activity (Rattus norvegicus [7]) |
| --- | --- | --- | --- | --- | --- | --- | --- |
| O=C(COc1ccc2c(=O)cc(-c3ccccc3)oc2c1)N/N=C\c1ccc(OCc2csc(-c3ccccc3)n2)cc1 | Active | 3.71% | 8228.57 /mm3 | 23.57% | Active | inactive | 76% |
| O=C(Cc1csc(-c2cccc(C(F)(F)F)c2)n1)N/N=C/c1ccccc1OCc1csc(-c2ccc(Br)cc2)n1 | Active | 2.57% | 7837.14 /mm3 | 24.71% | Active | – | 68.85% |
| O=C(COc1ccc2c(=O)cc(-c3ccccc3)oc2c1)N/N=C/c1cccc(OCc2csc(-c3ccc(Br)cc3)n2)c1 | Active | 3.28% | 8000 /mm3 | 39.86% | Active | Active | 57.43% |
| O=C(Cc1csc(-c2cccc(C(F)(F)F)c2)n1)N/N=C\c1ccc(OCc2csc(-c3ccccc3)n2)cc1 | Active | 2% | 5664.28 /mm3 | 20.71% | Active | inactive | 82.28% |
| O=C(Cc1csc(-c2cccc(C(F)(F)F)c2)n1)N/N=C/c1cccc(OCc2csc(-c3ccc(Br)cc3)n2)c1 | – | 2.86% | 6914.28 /mm3 | 23.43% | Active | Active | 70.86% |
| Cc1ccc(-c2nc(CC(=O)N/N=C/c3ccccc3OCc3csc(-c4ccc(Br)cc4)n3)cs2)cc1 | – | 2.86% | 9300 /mm3 | 29.14% | – | inactive | 67.71% |
| Cc1cnc(NC(=O)C2=C(O)c3ccccc3S(=O)(=O)N2C)s1 [MELOXICAM] | – | 2% | 7660 /mm3 | 32.28% | – | – | 66.57% |
| O=C(Cc1csc(-c2cccc(C(F)(F)F)c2)n1)N/N=C/c1cccc(OCc2csc(-c3ccccc3)n2)c1 | Active | 2.4% | 9540 /mm3 | 32.28% | Active | – | 61.71% |
| O=C(COc1ccc2c(=O)cc(-c3ccccc3)oc2c1)N/N=C/c1cccc(OCc2csc(-c3ccccc3)n2)c1 | – | 2.6% | 12100 /mm3 | 24% | – | Active | 71.71% |
| Cc1ccc(-c2nc(CC(=O)N/N=C\c3ccc(OCc4csc(-c5ccc(Br)cc5)n4)cc3)cs2)cc1 | – | 2.71% | 7314.28 /mm3 | 28.57% | – | – | 68.28% |
| Cc1ccc(-c2nc(CC(=O)N/N=C\c3ccc(OCc4csc(-c5ccccc5)n4)cc3)cs2)cc1 | – | 1.86% | 3271.43 /mm3 | 21.43% | – | inactive | 52.57% |
| O=C(Cc1csc(-c2cccc(C(F)(F)F)c2)n1)N/N=C\c1ccc(OCc2csc(-c3ccc(Br)cc3)n2)cc1 | – | 3.14% | 7402.85 /mm3 | 32% | – | inactive | 63.14% |
| Cc1ccc(-c2nc(CC(=O)N/N=C/c3cccc(OCc4csc(-c5ccccc5)n4)c3)cs2)cc1 | – | 2.86% | 8620 /mm3 | 19.71% | – | inactive | 73.29% |
| Cc1nc(-c2ccccc2)sc1C(=O)COc1ccc(/C=N\NC(=O)Cc2csc(-c3cccc(C(F)(F)F)c3)n2)cc1 | Active | 2% | 10200 /mm3 | 18% | – | Active | 78% |
| Cc1ccc(-c2nc(CC(=O)N/N=C\c3ccc(OCC(=O)c4sc(-c5ccccc5)nc4C)cc3)cs2)cc1 | Active | 2.43% | 8742.85 /mm3 | 32.14% | Active | Active | 66% |
